ChEMBL document CHEMBL1157704, “Potent activity against K562 cells by polyamide-seco-CBI conjugates targeting histone H4 genes” (Bioorg Med Chem, 2010)

What was measured:
Format in all cases: functional
[1] = test system: K562; assay: Effect on NTS gene expression in human K562 cells assessed as change in mRNA transcript expression at 10 nM after 48 hrs by DNA microarray analysis relative to control
How it was run: (§1)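 K562 CML cells (b3a2 Bcr-Abl) in standard ATCC-recommended culture, exposed once to 10 nM conjugate and harvested at 48 h. Untreated controls were also collected at 48 h. Transcripts were profiled on Human Gene 1.0 ST whole-genome oligonucleotide arrays, and each treated level was expressed relative to the untreated control, with a cutoff of at least twofold change.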

[2] = test system: K562; assay: Effect on DIAPH2 gene expression in human K562 cells assessed as change in mRNA transcript expression at 10 nM after 48 hrs by DNA microarray analysis relative to control
How it was run: (§2)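 Transcripts were profiled on Affymetrix GeneChip Human Gene 1.0 ST arrays in K562 cells treated at 10 nM. Treated cells were collected at 6, 12, 24 and 48 h; untreated controls were collected at 48 h. Transcripts changed at least twofold versus control were scored.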

[3] = test system: K562; assay: Effect on UBE2W gene expression in human K562 cells assessed as change in mRNA transcript expression at 10 nM after 48 hrs by DNA microarray analysis relative to control
How it was run: (§3)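 K562 CML cells (b3a2 Bcr-Abl) kept under standard culture conditions were exposed to 10 nM conjugate and harvested at 6, 12, 24 and 48 h. Untreated controls were harvested at 48 h. Whole-transcript oligonucleotide microarray profiling was done, and changes of at least twofold versus control were scored.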

[4] = test system: K562; assay: Effect on HIST1H2AH gene expression in human K562 cells assessed as change in mRNA transcript expression at 10 nM after 48 hrs by DNA microarray analysis relative to control; how it was run: as §2
[5] = test system: K562; assay: Effect on HSPA1B gene expression in human K562 cells assessed as change in mRNA transcript expression at 10 nM after 48 hrs by DNA microarray analysis relative to control; how it was run: as §1
[6] = test system: K562; assay: Effect on CD52 gene expression in human K562 cells assessed as change in mRNA transcript expression at 10 nM after 48 hrs by DNA microarray analysis relative to control; how it was run: as §2
[7] = test system: K562; assay: Effect on MRPS28 gene expression in human K562 cells assessed as change in mRNA transcript expression at 10 nM after 48 hrs by DNA microarray analysis relative to control; how it was run: as §1
[8] = test system: K562; assay: Effect on RHCE/RHD gene expression in human K562 cells assessed as change in mRNA transcript expression at 10 nM after 48 hrs by DNA microarray analysis relative to control; how it was run: as §1
[9] = test system: K562; assay: Effect on C0MMD1 gene expression in human K562 cells assessed as change in mRNA transcript expression at 10 nM after 48 hrs by DNA microarray analysis relative to control; how it was run: as §2
[10] = test system: K562; assay: Effect on SNORD80 gene expression in human K562 cells assessed as change in mRNA transcript expression at 10 nM after 48 hrs by DNA microarray analysis relative to control; how it was run: as §1
[11] = test system: K562; assay: Effect on EXOC6B gene expression in human K562 cells assessed as change in mRNA transcript expression at 10 nM after 48 hrs by DNA microarray analysis relative to control; how it was run: as §2
[12] = test system: K562; assay: Effect on TDRG1 gene expression in human K562 cells assessed as change in mRNA transcript expression at 10 nM after 48 hrs by DNA microarray analysis relative to control; how it was run: as §1
[13] = test system: K562; assay: Induction of apoptosis in human K562 cells assessed as viable cells at 125 nM after 48 hrs by annexin-V FITC and propidium iodide staining-based FACS analysis; settings: K562, 48 h, read-out: Activity
How it was run: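 K562 cells were exposed to conjugate in culture medium for 48 h, then stained with annexin V-FITC plus propidium iodide. Cell populations were quantified by flow cytometry.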

[14] = test system: K562; assay: Effect on LPHN3 gene expression in human K562 cells assessed as change in mRNA transcript expression at 10 nM after 48 hrs by DNA microarray analysis relative to control; how it was run: as §1
[15] = test system: K562; assay: Effect on HIST1H4K gene expression in human K562 cells assessed as down-regulation of mRNA transcript expression at 10 nM after 48 hrs by DNA microarray analysis relative to control; how it was run: as §1
[16] = test system: K562; assay: Effect on HIST1H2A gene expression in human K562 cells assessed as change in mRNA transcript expression at 10 nM after 48 hrs by DNA microarray analysis relative to control; how it was run: as §2
[17] = test system: K562; assay: Effect on AMN1 gene expression in human K562 cells assessed as change in mRNA transcript expression at 10 nM after 48 hrs by DNA microarray analysis relative to control; how it was run: as §2
[18] = test system: K562; assay: Effect on GTDC1 gene expression in human K562 cells assessed as change in mRNA transcript expression at 10 nM after 48 hrs by DNA microarray analysis relative to control; how it was run: as §2
[19] = test system: K562; assay: Effect on HIST1H2AC gene expression in human K562 cells assessed as change in mRNA transcript expression at 10 nM after 48 hrs by DNA microarray analysis relative to control; how it was run: as §2
[20] = test system: K562; assay: Effect on FLJ21767 gene expression in human K562 cells assessed as change in mRNA transcript expression at 10 nM after 48 hrs by DNA microarray analysis relative to control; how it was run: as §2
[21] = test system: K562; assay: Effect on TPK1 gene expression in human K562 cells assessed as change in mRNA transcript expression at 10 nM after 48 hrs by DNA microarray analysis relative to control; how it was run: as §3
[22] = test system: K562; assay: Effect on PYROXD1 gene expression in human K562 cells assessed as change in mRNA transcript expression at 10 nM after 48 hrs by DNA microarray analysis relative to control; how it was run: as §1
[23] = test system: K562; assay: Effect on TXNIP gene expression in human K562 cells assessed as change in mRNA transcript expression at 10 nM after 48 hrs by DNA microarray analysis relative to control; how it was run: as §3
[24] = test system: K562; assay: Effect on NDUFS4 gene expression in human K562 cells assessed as change in mRNA transcript expression at 10 nM after 48 hrs by DNA microarray analysis relative to control; how it was run: as §1
[25] = test system: K562; assay: Effect on HSPA1A gene expression in human K562 cells assessed as change in mRNA transcript expression at 10 nM after 48 hrs by DNA microarray analysis relative to control; how it was run: as §1
[26] = test system: K562; assay: Effect on STAG1 gene expression in human K562 cells assessed as change in mRNA transcript expression at 10 nM after 48 hrs by DNA microarray analysis relative to control; how it was run: as §1
[27] = test system: K562; assay: Effect on TCN1 gene expression in human K562 cells assessed as change in mRNA transcript expression at 10 nM after 48 hrs by DNA microarray analysis relative to control; how it was run: as §1
[28] = test system: K562; assay: Effect on HIST1H3D gene expression in human K562 cells assessed as change in mRNA transcript expression at 10 nM after 48 hrs by DNA microarray analysis relative to control; how it was run: as §2
[29] = test system: K562; assay: Effect on NET1 gene expression in human K562 cells assessed as change in mRNA transcript expression at 10 nM after 48 hrs by DNA microarray analysis relative to control; how it was run: as §1

In the case of `CC(=O)Nc1cn(C)c(C(=O)Nc2cn(C)c(C(=O)NCCC(=O)Nc3cn(C)c(C(=O)NCCCC(=O)Nc4cc(C(=O)Nc5cn(C)c(C(=O)Nc6ccc7[nH]c(C(=O)N8CC(CCl)c9c8cc(O)c8ccccc98)cc7c6)n5)n(C)c4)n3)n2)n1` (centres undefined), the “fold change (FC)” value [1] is reported as “>=2”, the “fold change (FC)” value [2] is reported as “>=2” and the “fold change (FC)” value [3] is reported as “>=2”. The “fold change (FC)” value [4] was “>=2”, the “fold change (FC)” value [5] was “>=2” and the “fold change (FC)” value [6] was “>=2”. For the same molecule, the “fold change (FC)” value [7] was “>=2”, the “fold change (FC)” value [8] was “>=2” and the “fold change (FC)” value [9] was “>=2”. The “fold change (FC)” value [10] was “>=2”, the “fold change (FC)” value [11] was “>=2” and the “fold change (FC)” value [12] was “>=2”. The viability at 0.125 µM [13] was 80.3%, the “fold change (FC)” value [14] was “>=2” and the “fold change (FC)” value [15] was 2.71. The “fold change (FC)” value [16] was “>=2”, the “fold change (FC)” value [17] was “>=2” and the “fold change (FC)” value [18] was “>=2”. The “fold change (FC)” value [19] was “>=2”, the “fold change (FC)” value [20] was “>=2” and the “fold change (FC)” value [21] was “>=2”. For the same molecule, the “fold change (FC)” value [22] was “>=2”, the “fold change (FC)” value [23] was “>=2” and the “fold change (FC)” value [24] was “>=2”. The “fold change (FC)” value [25] was “>=2”, the “fold change (FC)” value [26] was “>=2” and the “fold change (FC)” value [27] was “>=2”. For the same molecule, the “fold change (FC)” value [28] was “>=2” and the “fold change (FC)” value [29] was “>=2”.
